What was measured:
K562 [1] = assay: Cell cycle analysis, propidium iodide flow cytometry; type: cell-based, human; conditions: K562, IC50 dose, 24 h
Procedure, shortened: (§1)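 Seeded at 0.5 x 10^6 cells per well in 12-well plates and treated 24 h at the IC50 concentration of each test compound from CellTiter-Glo. Cells were pelleted (400 g, 5 min), PBS-washed and fixed in 80% ethanol overnight at -20 °C. Staining used 50 µg/mL PI plus RNase overnight at 4 °C.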

THP-1 [2] = assay: NucView caspase 3 activity assay by flow cytometry; type: cell-based, human; conditions: for EC50: Homo sapiens, THP-1, 24 h, read-out: AP50 (50% induction of apoptosis), Caspase 3 activity assay (C3); for The lowest dose of polyphenols at which there was a significant induction of apoptosis compared to the vehicle control: THP-1, caspase 3 activity, 24 h, p<0.05
Procedure, shortened: (§2)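 Seeded at 0.5 x 10⁶ cells/well and treated 24 h, with series of 0–50 or 0–250 µM depending on compound. Normalized to vehicle (0% apoptosis). Mean ± STD, three independent experiments in triplicate. One-way ANOVA/Tukey, p<0.05. AP50 = concentration giving 50% apoptotic cells.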

THP-1 [3] = assay: Hoechst 33342 nuclear morphological analysis of apoptosis; type: cell-based; conditions: Homo sapiens, THP-1, 24 h, read-out: AP50 (50% induction of apoptosis), Hoechst 33342 staining (Hoe)
Procedure, shortened: (§3)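 Seeded at 0.5 x 10⁶ cells/well in 12-well plates and treated 24 h. Cells were pelleted (400 g, 5 min, 4 °C), washed in PBS, fixed in 4% paraformaldehyde, cytospun, air-dried, then stained with 10 μg/ml Hoechst 33342 for 10 min in the dark. Fluorescence microscopy: 200 cells counted, scored by condensed/intense nuclei, shrinkage, blebbing and apoptotic bodies. % apoptotic nuclei calculated. AP50 = concentration giving 50% apoptotic cells.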

U937 [4] = assay: as above; type: cell-based; conditions: Homo sapiens, U-937, 24 h, read-out: AP50 (50% induction of apoptosis), Hoechst 33342 staining (Hoe)
Procedure, shortened: as §3

HL60 [5] = assay: Cell cycle analysis, propidium iodide flow cytometry; type: cell-based, human; conditions: HL60, IC50 dose, 24 h
Procedure, shortened: as §1

MOLT-3 [6] = assay: CellTiter-Glo luminescent cell viability assay; type: cell-based, human; conditions: MOLT-3, 24 h, doses 0, 2, 10, 50, 250, 500 µM, p<0.05
Procedure, shortened: (§4)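 Cells grown in RPMI 1640 with 10% FBS, 1.5 mM L-glutamine and penicillin/streptomycin at 37 °C, 5% CO2. Seeded at 2.5 x 10³ cells/well and exposed 24 h to ethanol-dissolved test compound (0, 2, 10, 50, 250, 500 µM) with 0.1% ethanol vehicle. ATP luminescence normalized to vehicle (100%). IC50 taken from linear regression. Lowest significant dose set by one-way ANOVA/Tukey, p<0.05. Triplicates, three independent experiments.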

MOLT-3 [7] = assay: Hoechst 33342 nuclear morphological analysis of apoptosis; type: cell-based; conditions: Homo sapiens, MOLT-3, 24 h, read-out: AP50 (50% induction of apoptosis), Hoechst 33342 staining (Hoe)
Procedure, shortened: as §3

non-tumor cells (CD34+) = assay: NucView caspase 3 activity assay by flow cytometry; type: cell-based; conditions: 24 h; for EC50: read-out: AP50 (50% induction of apoptosis), Caspase 3 activity assay (C3); for The lowest dose of polyphenols at which there was a significant induction of apoptosis compared to the vehicle control: CD34+ non-tumour control cells, caspase 3 activity, p<0.05
HL60 [8] = assay: Hoechst 33342 nuclear morphological analysis of apoptosis; type: cell-based; conditions: Homo sapiens, HL-60, 24 h, read-out: AP50 (50% induction of apoptosis), Hoechst 33342 staining (Hoe)
Procedure, shortened: as §3

[9] = system: non-tumor cord blood (CD34+) cells; assay: CellTiter-Glo luminescent cell viability assay; type: cell-based; conditions: 24 h; for IC50: read-out: IC50 (50% inhibition of cellular proliferation), CD34+ non-tumour control cells, 24 h treatment; for The lowest dose of polyphenols at which there was a significant inhibition of cell proliferation compared to the vehicle control: CD34+ non-tumour control cells, doses 0, 2, 10, 50, 250, 500 µM, p<0.05
Procedure, shortened: as §4

HL60 [10] = assay: CellTiter-Glo luminescent cell viability assay; type: cell-based, human; conditions: HL60, 24 h, doses 0, 2, 10, 50, 250, 500 µM, p<0.05
Procedure, shortened: as §4

K562 [11] = assay: NucView caspase 3 activity assay by flow cytometry; type: cell-based, human; conditions: for EC50: Homo sapiens, K562, 24 h, read-out: AP50 (50% induction of apoptosis), Caspase 3 activity assay (C3); for The lowest dose of polyphenols at which there was a significant induction of apoptosis compared to the vehicle control: K562, caspase 3 activity, 24 h, p<0.05
Procedure, shortened: as §2

U937 [12] = assay: Cell cycle analysis, propidium iodide flow cytometry; type: cell-based, human; conditions: U937, IC50 dose, 24 h
Procedure, shortened: as §1

JURKAT [13] = assay: as above; type: cell-based, human; conditions: IC50 dose, 24 h, p<0.05
Procedure, shortened: as §1

KG1a [14] = assay: as above; type: cell-based, human; conditions: IC50 dose, 24 h, vehicle control G0/G1 = 44.6%
Procedure, shortened: as §1

KG1a [15] = assay: CellTiter-Glo luminescent cell viability assay; type: cell-based, human; conditions: 24 h; for IC50: Homo sapiens, KG-1a, read-out: IC50 (50% inhibition of cellular proliferation); for The lowest dose of polyphenols at which there was a significant inhibition of cell proliferation compared to the vehicle control: KG1a, doses 0, 2, 10, 50, 250, 500 µM, p<0.05
Procedure, shortened: as §4

K562 [16] = assay: CellTiter-Glo luminescent cell viability assay; type: cell-based, human; conditions: K562, 24 h, doses 0, 2, 10, 50, 250, 500 µM, p<0.05
Procedure, shortened: as §4

K562 [17] = assay: Hoechst 33342 nuclear morphological analysis of apoptosis; type: cell-based; conditions: Homo sapiens, K562, 24 h, read-out: AP50 (50% induction of apoptosis), Hoechst 33342 staining (Hoe)
Procedure, shortened: as §3

JURKAT [18] = assay: NucView caspase 3 activity assay by flow cytometry; type: cell-based, human; conditions: 24 h; for EC50: Homo sapiens, Jurkat, read-out: AP50 (50% induction of apoptosis), Caspase 3 activity assay (C3); for The lowest dose of polyphenols at which there was a significant induction of apoptosis compared to the vehicle control: JURKAT, caspase 3 activity, p<0.05
Procedure, shortened: as §2

THP-1 [19] = assay: CellTiter-Glo luminescent cell viability assay; type: cell-based, human; conditions: THP-1, 24 h, doses 0, 2, 10, 50, 250, 500 µM, p<0.05
Procedure, shortened: as §4

U937 [20] = assay: CellTiter-Glo luminescent cell viability assay; type: cell-based, human; conditions: U937, 24 h, doses 0, 2, 10, 50, 250, 500 µM, p<0.05
Procedure, shortened: as §4

[21] = system: non-tumor progenitor cells (CD34+); assay: Cell cycle analysis, propidium iodide flow cytometry; type: cell-based; conditions: 24 h, within the IC50 ranges used to treat the leukemic cell lines
JURKAT [22] = assay: Hoechst 33342 nuclear morphological analysis of apoptosis; type: cell-based; conditions: Homo sapiens, 24 h, read-out: AP50 (50% induction of apoptosis), Hoechst 33342 staining (Hoe)
Procedure, shortened: as §3

MOLT-3 [23] = assay: NucView caspase 3 activity assay by flow cytometry; type: cell-based, human; conditions: for EC50: Homo sapiens, MOLT-3, 24 h, read-out: AP50 (50% induction of apoptosis), Caspase 3 activity assay (C3); for The lowest dose of polyphenols at which there was a significant induction of apoptosis compared to the vehicle control: MOLT-3, caspase 3 activity, 24 h, p<0.05
Procedure, shortened: as §2

SMILES | EC50 (THP-1 [2]) [µM] | The lowest dose of polyphenols at which there was a significant induction of apoptosis compared to the vehicle control (THP-1 [2]) [µM] | EC50 (THP-1 [3]) [µM] | EC50 (U937 [4]) [µM] | The lowest dose of polyphenols at which there was a significant inhibition of cell proliferation compared to the vehicle control (MOLT-3 [6]) [µM] | EC50 (MOLT-3 [7]) [µM] | EC50 (non-tumor cells (CD34+)) [µM] | The lowest dose of polyphenols at which there was a significant induction of apoptosis compared to the vehicle control (non-tumor cells (CD34+)) [µM] | EC50 (HL60 [8]) [µM] | IC50 [9] [µM] | The lowest dose of polyphenols at which there was a significant inhibition of cell proliferation compared to the vehicle control [9] [µM] | The lowest dose of polyphenols at which there was a significant inhibition of cell proliferation compared to the vehicle control (HL60 [10]) [µM] | EC50 (K562 [11]) [µM] | The lowest dose of polyphenols at which there was a significant induction of apoptosis compared to the vehicle control (K562 [11]) [µM] | Phase of cell cycle accumulation (JURKAT [13]) | Percentage of cells in G0/G1 phase of cell cycle (significant accumulation) (KG1a [14]) | IC50 (KG1a [15]) [µM] | The lowest dose of polyphenols at which there was a significant inhibition of cell proliferation compared to the vehicle control (KG1a [15]) [µM] | The lowest dose of polyphenols at which there was a significant inhibition of cell proliferation compared to the vehicle control (K562 [16]) [µM] | EC50 (K562 [17]) [µM] | also measured
O=c1c(O)c(-c2ccc(O)c(O)c2)oc2cc(O)cc(O)c12 [Quercetin] | > 50 | 10 | > 500 | 50 | 2 | 50 | > 50 | 50 | 50 | > 500 | 250 | 2 | > 50 | 10 | S-phase | G0/G1=52% | 155 | 10 | 2 | 205 | Percentage of cells in G0/G1 phase of cell cycle (significant accumulation) (K562 [1]; vehicle control G0/G1 = 53.7%): G0/G1=60%; Percentage of cells in G0/G1 phase of cell cycle (significant accumulation) (HL60 [5]; vehicle control G0/G1 = 56.8%): G0/G1 =66.2%; Percentage of cells in G2/M phase of cell cycle (significant accumulation) (U937 [12]; vehicle control G2/M = 19.1%): G2/M =25%; EC50 (JURKAT [18]): 19 µM; The lowest dose of polyphenols at which there was a significant induction of apoptosis compared to the vehicle control (JURKAT [18]): 2 µM; The lowest dose of polyphenols at which there was a significant inhibition of cell proliferation compared to the vehicle control (THP-1 [19]): 2 µM; The lowest dose of polyphenols at which there was a significant inhibition of cell proliferation compared to the vehicle control (U937 [20]): 2 µM; Cell cycle arrest in non-tumour control cells [21]: No Arrest <50µM; EC50 (JURKAT [22]): 25 µM; EC50 (MOLT-3 [23]): 50 µM; The lowest dose of polyphenols at which there was a significant induction of apoptosis compared to the vehicle control (MOLT-3 [23]): 10 µM
O=C1c2cccc(O)c2C(=O)c2c(O)cc(CO)cc21 [Aloe - Emodin, Aloe-emodin] | > 250 | 50 | 283 | 195 | 50 | 150 | > 250 | 250 | 190 | > 500 | 500 | 50 | > 250 | 50 | S-phase | G0/G1 =50% | 310 | 50 | 50 | 500 | Percentage of cells in G2/M phase of cell cycle (significant accumulation) (K562 [1]; vehicle control G2/M = 13.6%): G2/M =20%; Percentage of cells in S phase of cell cycle (significant accumulation) (HL60 [5]; vehicle control S = 33.6%): S =35%; Percentage of cells in G0/G1 phase of cell cycle (significant accumulation) (U937 [12]; vehicle control G0/G1 = 44.03%): G0/G1 =53%; EC50 (JURKAT [18]): 50 µM; The lowest dose of polyphenols at which there was a significant induction of apoptosis compared to the vehicle control (JURKAT [18]): 50 µM; The lowest dose of polyphenols at which there was a significant inhibition of cell proliferation compared to the vehicle control (THP-1 [19]): 250 µM; The lowest dose of polyphenols at which there was a significant inhibition of cell proliferation compared to the vehicle control (U937 [20]): 50 µM; Cell cycle arrest in non-tumour control cells [21]: No Arrest <500µM; EC50 (JURKAT [22]): 130 µM; EC50 (MOLT-3 [23]): 50 µM; The lowest dose of polyphenols at which there was a significant induction of apoptosis compared to the vehicle control (MOLT-3 [23]): 50 µM

Source: paper PMC3873039 (Anti-Cancer Agents in Medicinal Chemistry, 2013)
